Test results published in ChEMBL document CHEMBL1124187, “Nucleosides. 150. Synthesis and some biological properties of 5-monofluoromethyl, 5-difluoromethyl, and 5-trifluoromethyl derivatives of 2'-deoxyuridine and 2'-deoxy-2'-fluoro-beta-D-arabinofuranosyluracil” (1988).

Assays:
HL-60 [1] = test: Growth inhibition against HL-60 after 24 hours incubation period; format: functional; conditions: Homo sapiens, HL-60, 24 h; read-out: ID50 (the source's name)
Summary of the method: (§1)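 HL-60 cell growth inhibition; ID50 derived from six concentrations of each nucleoside using the median-effect equation and plot.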

[2] = molecular target: Thymidylate synthase (Mus musculus) (UniProt P07607); test: The compound was tested for inhibition of thymidylate synthase (TS) in L1210 cells; format: cell-based
Chain of Thymidylate synthase (Mus musculus) (P07607 whole entry, looked up): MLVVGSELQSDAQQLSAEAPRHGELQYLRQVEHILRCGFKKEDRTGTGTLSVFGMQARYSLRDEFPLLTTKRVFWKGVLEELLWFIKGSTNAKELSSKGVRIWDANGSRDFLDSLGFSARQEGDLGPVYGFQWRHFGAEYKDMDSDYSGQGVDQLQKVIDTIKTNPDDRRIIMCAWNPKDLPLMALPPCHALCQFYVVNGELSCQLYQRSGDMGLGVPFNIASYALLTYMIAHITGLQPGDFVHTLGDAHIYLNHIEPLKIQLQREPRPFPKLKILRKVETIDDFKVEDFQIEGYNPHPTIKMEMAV
Summary of the method: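 In situ thymidylate synthase activity in intact L1210 cells, measured as tritium released from [5-3H]UDR. Reported as ID50.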

Human alphaherpesvirus 1 = test: Effective dose required for antiherpes activity against HSV-1(F) strain; format: functional; conditions: read-out: ED50 (the source's name)
HL-60 [3] = test: Growth inhibition against HL-60 after 72 hours incubation period; format: functional; conditions: Homo sapiens, HL-60, 72 h; read-out: ID50 (the source's name); summary of the method: as §1
HL-60 [4] = test: The compound was tested for [3H]TdR incorporation into DNA in HL-60 cells; format: functional; conditions: Homo sapiens, HL-60, 30 min; read-out: ID50 (the source's name)
Summary of the method: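 HL-60 cells labelled with [methyl-3H]TDR (1 µCi, 0.02 µM) for 30 min, then label incorporated into DNA measured. ID50 derived from six nucleoside concentrations using the median-effect equation and plot.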

HL-60 [5] = test: Growth inhibition against HL-60 after 48 hours incubation period; format: functional; conditions: Homo sapiens, HL-60, 48 h; read-out: ID50 (the source's name); summary of the method: as §1
Human alphaherpesvirus 2 = test: Effective dose required for antiherpes activity against HSV-2(G) strain; format: functional; conditions: read-out: ED50 (the source's name)
Homo sapiens = organism: Homo sapiens; test: Growth inhibition against HL-60 after 24 hr incubation period; format: functional; summary of the method: as §1

O=c1[nH]c(=O)n([C@H]2C[C@H](O)[C@@H](CO)O2)cc1C(F)(F)F [TRIFLURIDINE]
IC50 (HL-60 [1]): 1.5 µM
ID50 [2]: 0.035 µM
EC50 (Human alphaherpesvirus 1): 0.77 µM
IC50 (HL-60 [3]): 0.14 µM
IC50 (HL-60 [4]): 14 µM
IC50 (HL-60 [5]): 1.7 µM
EC50 (Human alphaherpesvirus 2): 1.88 µM

CC(=O)OC[C@H]1O[C@@H](n2cc(C)c(=O)[nH]c2=O)[C@@H](F)[C@@H]1OC(C)=O
IC50 (HL-60 [1]): > 1000 µM
EC50 (Human alphaherpesvirus 1): 0.44 µM
IC50 (HL-60 [3]): 119 µM
IC50 (HL-60 [5]): 209 µM
EC50 (Human alphaherpesvirus 2): 1.23 µM

O=c1[nH]c(=O)n([C@@H]2O[C@H](CO)[C@@H](O)[C@@H]2F)cc1CO
IC50 (HL-60 [1]): > 5000 µM
ID50 [2]: > 1000 µM
EC50 (Human alphaherpesvirus 1): 2 µM
IC50 (HL-60 [3]): 1920 µM
IC50 (HL-60 [5]): 1160 µM
EC50 (Human alphaherpesvirus 2): 5.5 µM

O=c1[nH]c(=O)n([C@H]2C[C@H](O)[C@@H](CO)O2)cc1C(F)F
IC50 (HL-60 [1]): 4 µM
ID50 [2]: 0.063 µM
EC50 (Human alphaherpesvirus 1): 0.8 µM
IC50 (HL-60 [3]): 0.12 µM
IC50 (HL-60 [4]): 5.1 µM
IC50 (HL-60 [5]): 1.25 µM
EC50 (Human alphaherpesvirus 2): 1.17 µM

CC(=O)OC[C@H]1O[C@@H](n2cc(CF)c(=O)[nH]c2=O)C[C@@H]1OC(C)=O
IC50 (HL-60 [1]): 3470 µM
EC50 (Human alphaherpesvirus 1): > 100 µM
IC50 (HL-60 [3]): 324 µM
IC50 (HL-60 [5]): 976 µM
EC50 (Human alphaherpesvirus 2): > 100 µM

O=c1[nH]c(=O)n([C@@H]2O[C@H](CO)[C@@H](O)[C@@H]2F)cc1C(F)F
IC50 (HL-60 [1]): 97 µM
ID50 [2]: 56 µM
EC50 (Human alphaherpesvirus 1): 0.34 µM
IC50 (HL-60 [3]): 6.6 µM
IC50 (HL-60 [4]): > 1000 µM
IC50 (HL-60 [5]): 12 µM
EC50 (Human alphaherpesvirus 2): 1.04 µM

O=c1[nH]c(=O)n([C@@H]2O[C@H](CO)[C@@H](O)[C@@H]2F)cc1C(F)(F)F
IC50 (HL-60 [1]): 304 µM
ID50 [2]: 14 µM
EC50 (Human alphaherpesvirus 1): 0.83 µM
IC50 (HL-60 [3]): 17 µM
IC50 (HL-60 [4]): > 1000 µM
IC50 (HL-60 [5]): 29 µM
EC50 (Human alphaherpesvirus 2): 1.7 µM

CC(=O)OC[C@H]1O[C@@H](n2cc(C(F)(F)F)c(=O)[nH]c2=O)[C@@H](F)[C@@H]1OC(C)=O
IC50 (HL-60 [1]): 54 µM
EC50 (Human alphaherpesvirus 1): 1.3 µM
IC50 (HL-60 [3]): 65 µM
IC50 (HL-60 [5]): 62 µM
EC50 (Human alphaherpesvirus 2): 1.3 µM

CC(=O)OC[C@H]1O[C@@H](n2cc(CF)c(=O)[nH]c2=O)[C@@H](F)[C@@H]1OC(C)=O
IC50 (HL-60 [1]): 860 µM
EC50 (Human alphaherpesvirus 1): 2.43 µM
IC50 (HL-60 [3]): 312 µM
IC50 (HL-60 [5]): 500 µM
EC50 (Human alphaherpesvirus 2): 5.19 µM

O=c1[nH]c(=O)n([C@H]2C[C@H](O)[C@@H](CO)O2)cc1CF
IC50 (HL-60 [1]): 178 µM
ID50 [2]: 11 µM
EC50 (Human alphaherpesvirus 1): > 100 µM
IC50 (HL-60 [3]): > 1000 µM
IC50 (HL-60 [4]): 18.6 µM
IC50 (HL-60 [5]): > 1000 µM
EC50 (Human alphaherpesvirus 2): > 100 µM

Cc1cn([C@@H]2O[C@H](CO)[C@@H](O)[C@@H]2F)c(=O)[nH]c1=O [5-METHYL-2'-FLUOROARAURACIL]
IC50 (HL-60 [1]): 136 µM
ID50 [2]: > 1000 µM
EC50 (Human alphaherpesvirus 1): 0.07 µM
IC50 (HL-60 [3]): 25 µM
IC50 (HL-60 [4]): 20 µM
IC50 (HL-60 [5]): 51 µM
EC50 (Human alphaherpesvirus 2): 0.07 µM

O=c1[nH]c(=O)n([C@H]2C[C@H](O)[C@@H](CO)O2)cc1CO
ID50 [2]: > 1000 µM

O=c1[nH]c(=O)n([C@@H]2O[C@H](CO)[C@@H](O)[C@@H]2F)cc1CF
IC50 (HL-60 [1]): 995 µM
ID50 [2]: > 1000 µM
EC50 (Human alphaherpesvirus 1): 0.68 µM
IC50 (HL-60 [3]): 119 µM
IC50 (HL-60 [4]): 189 µM
IC50 (HL-60 [5]): 202 µM
EC50 (Human alphaherpesvirus 2): 0.8 µM

CC(=O)OC[C@H]1O[C@@H](n2cc(C(F)F)c(=O)[nH]c2=O)[C@@H](F)[C@@H]1OC(C)=O
EC50 (Human alphaherpesvirus 1): 0.71 µM
IC50 (HL-60 [3]): 40 µM
IC50 (HL-60 [5]): 83 µM
EC50 (Human alphaherpesvirus 2): 2.16 µM
ID50 (Homo sapiens): 257 µM

Cc1cn([C@H]2C[C@H](O)[C@@H](CO)O2)c(=O)[nH]c1=O [DOXRIBTIMINE]
IC50 (HL-60 [1]): 901 µM
ID50 [2]: 75 µM
EC50 (Human alphaherpesvirus 1): > 1000 µM
IC50 (HL-60 [3]): 336 µM
IC50 (HL-60 [4]): 0.61 µM
IC50 (HL-60 [5]): 461 µM
EC50 (Human alphaherpesvirus 2): > 1000 µM

O=Cc1cn([C@@H]2O[C@H](CO)[C@@H](O)[C@@H]2F)c(=O)[nH]c1=O
ID50 [2]: > 1000 µM

CC(=O)OC[C@H]1O[C@@H](n2cc(C(F)(F)F)c(=O)[nH]c2=O)C[C@@H]1OC(C)=O
IC50 (HL-60 [1]): 501 µM
EC50 (Human alphaherpesvirus 1): 4.7 µM
IC50 (HL-60 [3]): 8.5 µM
IC50 (HL-60 [5]): 19 µM
EC50 (Human alphaherpesvirus 2): 16.3 µM

CC(=O)OC[C@H]1O[C@@H](n2cc(C(F)F)c(=O)[nH]c2=O)C[C@@H]1OC(C)=O
IC50 (HL-60 [1]): 83 µM
EC50 (Human alphaherpesvirus 1): 17 µM
IC50 (HL-60 [3]): 14 µM
IC50 (HL-60 [5]): 14 µM
EC50 (Human alphaherpesvirus 2): 25.1 µM
